Key:
[1] = Spontaneous hydrolysis in neutral aqueous buffer; format: physicochemical; details: pH 7.5, 25 °C
Procedure, shortened: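 Test compounds were diluted from concentrated acetonitrile stocks to ≤5% acetonitrile in 20 mM MOPS, pH 7.5, at 25 °C, and their hydrolysis without enzyme was followed by UV-vis. Full progress curves were fit to a pseudo-first-order equation by nonlinear least squares, and triplicate rate constants were averaged. The clavulanic acid reference (85 μM) was run in 25 mM MOPS, pH 7.5, at 25 °C, read at 260 nm.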

class C P99 β-lactamase = class C P99 β-lactamase (Enterobacter cloacae, UniProt P05364); format: biochemical; details: steady state turnover by P99 β-lactamase, 20 mM MOPS pH 7.5, 25 °C
[2] = pKa determination by spectrophotometric titration; format: physicochemical; details: spectrophotometric titration at 233 nm, 25 °C, ionic strength 1.0
P99 β-lactamase [3] = molecular target: T1, P99 β-lactamase (Enterobacter cloacae, UniProt P05364); format: biochemical; details: pH range 6.0–9.5, 25 °C, ionic strength 1.0
[4] = molecular target: class D OXA-1 β-lactamase (Escherichia coli, UniProt P13661); assay: OXA-1 β-lactamase hydrolysis and inhibition; format: biochemical
[5] = molecular target: Streptomyces R61 DD-peptidase (Streptomyces sp., UniProt P15555); assay: Hydrolysis in the presence of R61 DD-peptidase; format: biochemical; details: enzyme 0.5 μM
[6] = molecular target: Actinomadura R39 DD-peptidase (Actinomadura sp., UniProt P39045); assay: Hydrolysis in the presence of R39 DD-peptidase; format: biochemical
class C ampC β-lactamase = class C ampC β-lactamase (Escherichia coli, UniProt P00811); assay: ampC β-lactamase substrate activity; format: biochemical
[7] = in dioxane/water; cited from earlier work
P99 β-lactamase [8] = molecular target: T1, P99 β-lactamase; assay: P99 β-lactamase activity with time after incubation with compound; format: biochemical; details: enzyme 0.25 μM, compound 100 μM

Sequence of class C P99 β-lactamase (P05364 21-381): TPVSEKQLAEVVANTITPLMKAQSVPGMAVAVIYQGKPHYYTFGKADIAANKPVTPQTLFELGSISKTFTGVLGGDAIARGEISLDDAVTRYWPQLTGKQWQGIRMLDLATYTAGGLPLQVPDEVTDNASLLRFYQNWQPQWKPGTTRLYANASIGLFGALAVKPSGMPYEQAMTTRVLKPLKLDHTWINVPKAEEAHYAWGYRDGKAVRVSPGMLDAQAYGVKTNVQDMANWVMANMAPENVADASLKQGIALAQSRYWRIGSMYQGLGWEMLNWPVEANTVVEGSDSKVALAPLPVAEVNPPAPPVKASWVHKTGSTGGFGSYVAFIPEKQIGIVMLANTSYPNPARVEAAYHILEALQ
T1 sequence (P05364 21-381): as above
Sequence of class D OXA-1 β-lactamase (P13661 26-276): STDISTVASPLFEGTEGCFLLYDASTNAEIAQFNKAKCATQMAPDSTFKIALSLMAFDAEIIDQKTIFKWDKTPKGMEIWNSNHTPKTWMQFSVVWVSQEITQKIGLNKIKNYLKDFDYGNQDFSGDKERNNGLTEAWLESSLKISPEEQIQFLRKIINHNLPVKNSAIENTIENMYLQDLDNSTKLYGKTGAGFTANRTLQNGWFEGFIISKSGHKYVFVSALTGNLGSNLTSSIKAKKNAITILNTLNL
Sequence of Actinomadura R39 DD-peptidase (P39045 50-538): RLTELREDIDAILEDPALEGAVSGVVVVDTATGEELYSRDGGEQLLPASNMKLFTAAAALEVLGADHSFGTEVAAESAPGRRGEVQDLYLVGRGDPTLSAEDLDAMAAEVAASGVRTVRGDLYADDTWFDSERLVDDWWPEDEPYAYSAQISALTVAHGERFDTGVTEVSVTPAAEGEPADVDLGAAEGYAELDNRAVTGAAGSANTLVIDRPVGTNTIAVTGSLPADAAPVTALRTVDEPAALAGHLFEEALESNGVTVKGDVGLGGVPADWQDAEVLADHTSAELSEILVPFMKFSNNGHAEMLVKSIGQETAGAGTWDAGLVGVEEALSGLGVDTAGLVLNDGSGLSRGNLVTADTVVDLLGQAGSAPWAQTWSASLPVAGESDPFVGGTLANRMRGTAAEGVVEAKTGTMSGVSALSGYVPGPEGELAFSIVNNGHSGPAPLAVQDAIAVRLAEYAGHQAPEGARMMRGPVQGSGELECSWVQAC
Sequence of Streptomyces R61 DD-peptidase (P15555 32-406): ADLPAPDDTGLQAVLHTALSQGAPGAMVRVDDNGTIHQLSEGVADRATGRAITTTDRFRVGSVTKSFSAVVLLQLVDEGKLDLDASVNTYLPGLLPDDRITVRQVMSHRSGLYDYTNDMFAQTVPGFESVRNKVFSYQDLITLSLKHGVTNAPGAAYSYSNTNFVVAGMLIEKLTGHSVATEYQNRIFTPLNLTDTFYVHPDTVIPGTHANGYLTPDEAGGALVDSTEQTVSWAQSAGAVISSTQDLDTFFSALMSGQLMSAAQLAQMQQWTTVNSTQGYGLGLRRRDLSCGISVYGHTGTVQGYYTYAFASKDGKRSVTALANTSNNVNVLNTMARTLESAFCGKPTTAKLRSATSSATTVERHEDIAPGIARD
Sequence of class C ampC β-lactamase (P00811 20-377): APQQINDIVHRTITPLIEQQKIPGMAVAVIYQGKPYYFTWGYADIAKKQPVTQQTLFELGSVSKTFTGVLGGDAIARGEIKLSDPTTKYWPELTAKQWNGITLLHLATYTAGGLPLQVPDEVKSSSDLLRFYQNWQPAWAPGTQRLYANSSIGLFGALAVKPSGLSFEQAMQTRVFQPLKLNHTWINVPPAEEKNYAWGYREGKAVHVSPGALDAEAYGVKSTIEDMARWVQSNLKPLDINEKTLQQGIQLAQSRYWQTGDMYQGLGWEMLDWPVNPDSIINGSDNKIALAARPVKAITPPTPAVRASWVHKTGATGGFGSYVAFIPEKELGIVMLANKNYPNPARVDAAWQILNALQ

O=C(NOC(=O)C(O)Cc1ccccc1)OCc1ccccc1 (stereo not shown) [Compound 7, N-(Benzyloxycarbonyl)-O-(2-hydroxy-3-phenylpropanoyl)hydroxylamine]
ksp, rate constant of spontaneous hydrolysis ([1]; 20 mM MOPS): (8.2 ± 0.8) × 10^−5 s^−1
Km (class C P99 β-lactamase): 71 ± 10 µM
pKa (acidic NH proton) [2]: 7.58 ± 0.03
pKa for decreasing activity in pH-rate profile (P99 β-lactamase [3]): 7.6 ± 0.2
fast reversible or slow inhibition of the OXA-1 enzyme [4]: no significant fast reversible or slow inhibition
hydrolysis catalyzed by OXA-1 ([4]; 20 mM MOPS, 50 mM NaHCO3, 0.1 % gelatin, pH 7.5): did not catalyze hydrolysis
substrate activity with R61 DD-peptidase [5]: not substrates
substrate activity with R39 DD-peptidase [6]: not substrates
substrate activity with ampC β-lactamase (class C ampC β-lactamase): good substrate

O=C(NOC(=O)C(O)Cc1ccccc1)OCc1ccccc1 (stereo not shown) [Compound 8, N-(Benzyloxycarbonyl)-O-(2-hydroxy-3-phenylpropanoyl)hydroxylamine]
Km (class C P99 β-lactamase): 340 ± 60 µM

O=C(O)[C@H]1/C(=C/CO)O[C@@H]2CC(=O)N21 [clavulanic acid, reference compound]
spontaneous hydrolysis rate constant ([1]; 85 μM in 25 mM MOPS buffer, monitored at 260 nm): 8e-05 s⁻¹

O=[N+]([O-])c1ccc(O)cc1 [p-nitrophenol]
pKa [7]: 9.4

N-(Benzyloxycarbonyl)-O-(1-D-carboxy-ethoxycarbonyl)hydroxylamine [2 (R = CH2Ph, R′=Me)]
enzyme activity against cephalothin with time after mixing (P99 β-lactamase [8]): initial loss of enzyme activity, measured against the good substrate, cephalothin, followed by a slower restoration of activity

Source: article PMC2999657 (Biochemistry, 2010)
